# In ChEMBL document CHEMBL4017544 (J Med Chem, 2017):
# The source made the active and inactive calls. No cut-off for these calls is given here.
# Assays:
# [1] = system: HEK293; assay: Cytotoxicity against HEK293 cells assessed as reduction in cell viability after 24 hrs by MTT assay; assay type: cell-based; conditions: Homo sapiens, HEK293, 24 h
# Summary of the method: (§1)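 HEK293 or H9C2 cells grown in high-glucose DMEM with 10% FBS, exposed to compound for 24 h; viability by MTT, IC50 calculated.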
# [2] = molecular target: T1, Inhibitor of nuclear factor kappa-B kinase subunit beta (Homo sapiens) (UniProt O14920); assay: Inhibition of IKKbeta (unknown origin) transfected in HEK293 cells assessed as reduction in TNFalpha-induced upregulation of iNOS mRNA expression at 200 to 1000 nM administered 6 hrs after TNFalpha stimulation measured for 24 hrs by quantitative RT-PCR analysis; assay type: cell-based
# T1 sequence (whole entry): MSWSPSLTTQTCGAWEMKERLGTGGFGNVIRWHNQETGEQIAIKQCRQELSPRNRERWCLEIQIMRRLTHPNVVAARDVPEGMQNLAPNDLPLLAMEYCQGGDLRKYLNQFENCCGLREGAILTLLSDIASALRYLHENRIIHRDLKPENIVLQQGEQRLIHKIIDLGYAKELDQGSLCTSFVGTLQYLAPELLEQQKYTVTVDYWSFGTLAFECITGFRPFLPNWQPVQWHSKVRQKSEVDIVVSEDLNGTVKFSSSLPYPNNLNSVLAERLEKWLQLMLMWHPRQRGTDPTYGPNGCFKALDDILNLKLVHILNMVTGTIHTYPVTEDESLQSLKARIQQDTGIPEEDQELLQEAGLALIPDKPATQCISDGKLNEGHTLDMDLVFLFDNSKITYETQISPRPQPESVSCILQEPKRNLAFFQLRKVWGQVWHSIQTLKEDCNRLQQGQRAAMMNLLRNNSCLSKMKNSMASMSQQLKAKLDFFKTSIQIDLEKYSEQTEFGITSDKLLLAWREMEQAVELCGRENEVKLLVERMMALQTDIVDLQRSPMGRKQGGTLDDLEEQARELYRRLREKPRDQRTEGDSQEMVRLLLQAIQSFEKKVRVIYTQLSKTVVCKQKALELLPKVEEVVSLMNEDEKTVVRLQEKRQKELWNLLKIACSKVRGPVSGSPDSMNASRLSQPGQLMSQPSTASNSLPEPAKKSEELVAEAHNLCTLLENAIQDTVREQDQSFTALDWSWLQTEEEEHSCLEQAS
# Summary of the method: (§2)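 HEK293 cells pretreated with TNF-α (10 ng/mL) for 6 h, then given compound at 200 or 1000 nM for 24 h, in triplicate; iNOS, COX2 and MCP-1 mRNA relative to GAPDH by quantitative RT-PCR, 2−ΔΔCt method; mean ± SD from three experiments.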
# [3] = Half life in Sprague-Dawley rat at 10 mg/kg, iv measured up to 24 hrs by LC-MS/MS analysis; assay type: ADME, organism-based; conditions: in vivo
# Summary of the method: (§3)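 Rats dosed intravenously at 10 mg/kg; blood drawn from suborbital vein at 0, 2, 5, 15, 30, 60 min and 1.5, 2, 4, 6, 8, 12, 24 h; plasma levels by LC-MS/MS; parameters from concentration–time profiles, mean ± SD, n = 3.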
# [4] = molecular target: T1, Inhibitor of nuclear factor kappa-B kinase subunit beta (Homo sapiens); assay: Inhibition of IKKbeta (unknown origin) transfected in HEK293 cells assessed as reduction in TNFalpha-induced upregulation of MCP1 mRNA expression at 200 to 1000 nM administered 6 hrs after TNFalpha stimulation measured for 24 hrs by quantitative RT-PCR analysis; assay type: cell-based; summary of the method: as §2
# [5] = Clearance in Sprague-Dawley rat at 10 mg/kg, iv measured up to 24 hrs by LC-MS/MS analysis; assay type: ADME, organism-based; conditions: in vivo; summary of the method: as §3
# [6] = molecular target: Kelch-like ECH-associated protein 1 (Homo sapiens) (UniProt Q14145); assay: Inhibition of Keap1/Nrf2 (unknown origin) interaction transfected in HEK293 cells assessed as activation of Nrf2 at 200 to 1000 nM after 48 hrs by ARE-driven luciferase reporter gene assay; assay type: cell-based
# Summary of the method: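 HEK293 cells (ATCC; high-glucose DMEM, 10% FBS) were treated in triplicate for 48 h. For the reporter read-out, cells were transfected with an ARE-dependent luciferase plasmid and luciferase activity was measured. For mRNA, total RNA was extracted with TRIzol and reverse transcribed, and target transcripts were quantified by qRT-PCR relative to GAPDH using the 2−ΔΔCt method. Three independent experiments, mean ± SD.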
# [7] = molecular target: T1, Inhibitor of nuclear factor kappa-B kinase subunit beta (Homo sapiens); assay: Inhibition of IKKbeta (unknown origin) transfected in HEK293 cells assessed as reduction in TNFalpha-induced upregulation of iNOS protein expression at 200 to 1000 nM administered 6 hrs after TNFalpha stimulation measured for 24 hrs by Western blot method; assay type: cell-based
# Summary of the method: (§4)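 HEK293 cells pretreated with TNF-α (10 ng/mL) for 6 h, then given compound at 200 or 1000 nM for 24 h, in triplicate; nuclear and cytosolic p65, iNOS and COX2 protein by western blot; mean ± SD from three experiments.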
# [8] = molecular target: T1, Inhibitor of nuclear factor kappa-B kinase subunit beta (Homo sapiens); assay: Inhibition of IKKbeta (unknown origin) transfected in HEK293 cells assessed as mitigation of TNFalpha-induced increase in ratio of nuclear to cytosolic p65 at 200 to 1000 nM administered 6 hrs after TNFalpha stimulation measured for 24 hrs by Western blot method; assay type: cell-based; summary of the method: as §4
# [9] = AUC (0 to t) in Sprague-Dawley rat at 10 mg/kg, iv measured up to 24 hrs by LC-MS/MS analysis; assay type: ADME, organism-based; set-up: dose 10 mg/kg, time < 24 hr, route intravenous; conditions: in vivo; summary of the method: as §3
# [10] = Solubility of compound in saline at 100 uM at pH 7.4 by HPLC analysis; assay type: physicochemical
# Summary of the method: (§5)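 Solubility was determined by an established HPLC method, in saline alone or in saline containing 1% 1,3-propylene glycol and 1% Tween 80.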
# [11] = system: H9c2; assay: Cytotoxicity against rat H9c2 cells assessed as reduction in cell viability after 24 hrs by MTT assay; assay type: cell-based; conditions: H9c2, 24 h; summary of the method: as §1
# [12] = AUC (0 to infinity) in Sprague-Dawley rat at 10 mg/kg, iv measured up to 24 hrs by LC-MS/MS analysis; assay type: ADME, organism-based; set-up: dose 10 mg/kg, route intravenous, time infinity; conditions: in vivo; summary of the method: as §3
# [13] = Acute toxicity in ip dosed ICR mouse assessed as lethality administered daily for 7 days; assay type: organism-based; conditions: in vivo
# Summary of the method: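 Intraperitoneal dosing of ICR mice once daily for 7 days, with top doses up to 600 or 1000 mg/kg depending on the compound. Lethality was recorded and expressed as an LD50 (mg/kg).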
# [14] = Cmax in Sprague-Dawley rat at 10 mg/kg, iv measured up to 24 hrs by LC-MS/MS analysis; assay type: ADME, organism-based; set-up: dose 10 mg/kg, route intravenous; conditions: in vivo; summary of the method: as §3
# [15] = molecular target: T1, Inhibitor of nuclear factor kappa-B kinase subunit beta (Homo sapiens); assay: Inhibition of IKKbeta (unknown origin) transfected in HEK293 cells assessed as reduction in TNFalpha-induced upregulation of COX2 protein expression at 200 to 1000 nM administered 6 hrs after TNFalpha stimulation measured for 24 hrs by Western blot method; assay type: cell-based; summary of the method: as §4
# [16] = Solubility of compound in saline containing 1% 1,3-propylene glycol/ 1% Tween 80 at 100 uM at pH 7.4 by HPLC analysis; assay type: physicochemical; summary of the method: as §5
# [17] = molecular target: T1, Inhibitor of nuclear factor kappa-B kinase subunit beta (Homo sapiens); assay: Inhibition of IKKbeta (unknown origin) transfected in HEK293 cells assessed as reduction in TNFalpha-induced upregulation of MCP1 mRNA expression at 200 to 1000 nM administered 6 hrs after TNFalpha stimulation measured for 24 hrs by quantitative RT-PCR method
# Kelch-like ECH-associated protein 1 (Homo sapiens), sequence (Q14145 whole entry): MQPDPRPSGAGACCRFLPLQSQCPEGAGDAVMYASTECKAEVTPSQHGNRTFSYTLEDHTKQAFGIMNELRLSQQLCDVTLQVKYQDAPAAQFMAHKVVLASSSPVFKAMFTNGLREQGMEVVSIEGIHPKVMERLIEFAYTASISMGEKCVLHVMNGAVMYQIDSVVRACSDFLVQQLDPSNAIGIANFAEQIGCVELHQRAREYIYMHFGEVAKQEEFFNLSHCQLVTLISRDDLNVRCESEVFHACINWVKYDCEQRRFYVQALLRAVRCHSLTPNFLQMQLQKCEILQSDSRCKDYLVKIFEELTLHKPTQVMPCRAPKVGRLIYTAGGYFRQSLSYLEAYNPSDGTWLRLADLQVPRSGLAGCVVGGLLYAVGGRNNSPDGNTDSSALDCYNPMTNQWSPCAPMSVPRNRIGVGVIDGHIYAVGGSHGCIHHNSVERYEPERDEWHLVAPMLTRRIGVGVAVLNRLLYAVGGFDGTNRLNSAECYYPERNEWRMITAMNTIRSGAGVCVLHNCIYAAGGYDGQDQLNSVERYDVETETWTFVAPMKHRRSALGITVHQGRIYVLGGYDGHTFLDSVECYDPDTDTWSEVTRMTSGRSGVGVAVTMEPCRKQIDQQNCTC
Compound,IC50 [1] [µM],inhibition [2],half-life [3] [h],inhibition [4],clearance [5] [mL/min/kg],inhibition [6],inhibition [7],inhibition [8],AUC(0-t) at 24 h [9] [ng·h/mL],"solubility at 100 µM ([10]; saline, pH 7.4) [µg/mL]",IC50 [11] [µM],AUC(0-inf) [12] [ng·h/mL],LD50 at 168 h [13] [mg/kg],Cmax [14] [ng/mL],inhibition [15],"solubility at 100 µM ([16]; saline containing 1% 1,3-propylene glycol/1% Tween 80, pH 7.4) [µg/mL]",inhibition [17],"solubility ([10]; buffer, pH 7.4, 100 µM)","solubility ([16]; buffer, pH 7.4, 100 µM)"
COC(=O)[C@@H](N)CCC(=O)Nc1ccc(COC2=C(C#N)[C@H](O)[C@]3(C)C4=CC(=O)[C@@H]5[C@@H]6CC(C)(C)CC[C@]6(C(=O)OC)CC[C@@]5(C)[C@]4(C)CC[C@H]3C2(C)C)cc1,56.5,Active,1.31,Active,340,Active,Active,Active,509,8.9,112,531,886,3020,Active,12200,Active,–,–
COC(=O)[C@]12CCC(C)(C)C[C@H]1[C@H]1C(=O)C=C3[C@@]4(C)C=C(C#N)C(=O)C(C)(C)[C@@H]4CC[C@@]3(C)[C@]1(C)CC2 [BARDOXOLONE METHYL],2.2,Active,4.41,Active,78,Active,Active,Active,2060,–,5.2,2180,425,5020,Active,–,Active,Insoluble,Insoluble
